High-throughput results as filed in PubChem BioAssay.
RanGTP-Imp inh: inhibitors of RanGTP-importin-beta interaction, primary screen, biochemical, FRET, CFP-Ran, YFP-importin-beta, homogeneous | cell-free CFP-Ran/YFP-importin-beta FRET ratio | Ran GTPase (GTP-bound) - importin-beta complex | inhibition, % (concentration not given with the values) | 300,000 compounds, 1.1% hits;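 active means more than half of the replicate wells show a fall in the fluorescence ratio signal beyond about 16%, limit read from the data, passing the limit was not always enough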
TbHK1 inh: Trypanosoma brucei hexokinase 1 inhibitors, primary screen, biochemical, G6PDH-coupled NADH absorbance, MLSCN library; hexokinase 1 [Trypanosoma brucei]; recombinant TbHK1, G6PDH-coupled NADH A340; inhibition, % at 10 µM; 220,000 compounds, 0.11% hits; AID 1430, 2008;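 active means inhibition of 50% or more in the single-dose primary screen; inactive means inhibition below 50%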
Runt-SMMHC FRET: inhibitors of RUNX1 Runt–CBFb-SMMHC binding, primary screen, biochemical, FRET, Cerulean-Runt, Venus-CBFb-SMMHC, uHTS; Runt-related transcription factor 1 (Homo sapiens) + Core-binding factor subunit beta …; Cerulean-Runt/Venus-CBFb-SMMHC FRET ratio 530/480, 1 h; inhibition, % at 20 µM; 220,000 compounds, 0.74% hits; AID 1434, 2008;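 active means mean inhibition across duplicate retests at 20 µM reaching about 50%, limit read from the data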;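 further: inhibitors lower the FRET ratio by blocking Runt binding to CBFb-SMMHC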
Target sequence (Q01196 whole entry, looked up): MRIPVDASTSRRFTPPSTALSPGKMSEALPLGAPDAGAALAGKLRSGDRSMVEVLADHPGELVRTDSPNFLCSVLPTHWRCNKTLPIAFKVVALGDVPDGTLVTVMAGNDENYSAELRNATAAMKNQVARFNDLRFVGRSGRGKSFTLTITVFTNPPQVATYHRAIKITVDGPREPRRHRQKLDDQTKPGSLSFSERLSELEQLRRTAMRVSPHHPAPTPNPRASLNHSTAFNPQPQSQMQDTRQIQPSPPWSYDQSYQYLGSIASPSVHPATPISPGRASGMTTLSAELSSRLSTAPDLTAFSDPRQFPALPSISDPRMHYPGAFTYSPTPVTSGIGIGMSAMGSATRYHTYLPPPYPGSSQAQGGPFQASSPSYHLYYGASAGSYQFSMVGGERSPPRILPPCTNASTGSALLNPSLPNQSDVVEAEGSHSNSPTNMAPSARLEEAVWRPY
Target sequence (Q13951 whole entry, looked up): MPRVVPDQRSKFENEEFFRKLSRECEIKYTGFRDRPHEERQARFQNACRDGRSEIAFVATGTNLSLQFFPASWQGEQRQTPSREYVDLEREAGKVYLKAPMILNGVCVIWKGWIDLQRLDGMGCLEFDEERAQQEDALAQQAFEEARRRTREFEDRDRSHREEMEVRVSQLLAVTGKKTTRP
p97 ATPase inh: inhibitors of human p97 ATPase, primary screen, biochemical. inhibition, % at 8 µM. recombinant p97 ATPase, Kinase-Glo ATP luminescence, 3 h. 220,000 compounds, 0.42% hits. Transitional endoplasmic reticulum ATPase (Homo sapiens), P55072; in the data active means inhibition above about 15%
Runt-CBFb FRET: inhibitors of RUNX1 Runt–CBFb binding, primary screen, biochemical, FRET, Cerulean-Runt, Venus-CBFb, uHTS. Cerulean-Runt/Venus-CBFb FRET ratio 530/480, 1 h. inhibition, % at 20 µM. 220,000 compounds, 0.46% hits;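 active means inhibition over about 50% at 20 µM in the single-dose screen, limit read from the data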
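Buffer or medium: Tris pH 7.5 buffer with BSA. Assay system: Cerulean-labeled Runt domain protein. Amount: each fluorescent fusion protein 100 nM. Read-out basis: loss of energy transfer signal. Incubation: 1 h compound exposure, room temperature. Probe or stimulus: Venus-CBFb binding partner, 100 nM. Detection: FRET, excitation 422 nm, emission at 530 and 480 nm.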
Hck Nef HTS: inhibitors of Nef-activated human Hck kinase, primary screen, biochemical, Z-Lyte FRET, 384-well, Hck-YEEI. AID 463187, 2010. 220,000 compounds, 0.68% hits. Recombinant Hck-YEEI plus Nef, Z-Lyte FRET kinase assay. inhibition, % at 20 µM. Tyrosine-protein kinase HCK (Homo sapiens), P08631;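 active means Hck-Nef kinase inhibition above about 50%, limit read from the data; inactive means inhibition below that limit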
Hck Nef conf: retest of Hck:Nef kinase inhibitor hits, confirmation, biochemical, Z-Lyte FRET, 384-well, p-Tyr peptide counterscreen | shares compounds with Hck Nef HTS | Recombinant Hck-YEEI:Nef, Z-Lyte FRET kinase assay | AID 463188, 2010 | 1,300 compounds, 28% hits | calls only at 10 µM;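 active means average inhibition of at least 50%, with Z-scores no higher than 3 in both the phospho-tyrosine peptide and fluorescence counterscreens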
Hits are given with their value. Only some compounds are listed: those with a hit (about 2.1% of all), similar ones and a draw of the others.

For COC(=O)c1ccc([C@H]2CC(=O)O2)cc1 the results were RanGTP-Imp inh inactive.
For COc1ccc(-c2cc3ccccc3oc2=O)cc1NC(=S)NC(=O)c1ccc2c(c1)OCCO2 the results were RanGTP-Imp inh inconclusive, TbHK1 inh inactive, Runt-SMMHC FRET inactive, p97 ATPase inh inactive, Hck Nef HTS 51 and Hck Nef conf active.
`CC1C/C(=C/c2ccco2)C(=O)/C(=C/c2ccco2)C1` (configuration not stated) gave RanGTP-Imp inh inactive, TbHK1 inh inactive, Runt-SMMHC FRET inactive, p97 ATPase inh inactive, Runt-CBFb FRET inactive and Hck Nef HTS 67.
For CCc1cccc2c(C(=S)N3CCCC3)c[nH]c12 the results were RanGTP-Imp inh inconclusive, TbHK1 inh inactive, p97 ATPase inh inactive and Hck Nef HTS inactive.
For CC(=O)N1c2ccccc2Nc2ccccc21 the results were RanGTP-Imp inh inactive, TbHK1 inh inactive, Runt-SMMHC FRET inactive, p97 ATPase inh inactive, Runt-CBFb FRET inactive and Hck Nef HTS inactive.
`O=C1N=C(N2CCN(c3ccccc3)CC2)S/C1=C/c1ccco1` gave RanGTP-Imp inh inactive, TbHK1 inh inactive, Runt-SMMHC FRET inactive, p97 ATPase inh inactive, Runt-CBFb FRET inactive, Hck Nef HTS 52 and Hck Nef conf inactive.
Screening N#C/C(=C\c1ccc(OC(=O)c2cccs2)cc1)c1nc2ccccc2[nH]1 returned RanGTP-Imp inh inactive, TbHK1 inh inactive, Runt-SMMHC FRET inactive, p97 ATPase inh inactive, Runt-CBFb FRET inactive, Hck Nef HTS 56.8 and Hck Nef conf active.
For O=C(CSc1ncnc2c1oc1ccccc12)Nc1nccs1 the results were RanGTP-Imp inh inactive, TbHK1 inh inactive, Runt-SMMHC FRET inactive, p97 ATPase inh inactive, Runt-CBFb FRET inactive, Hck Nef HTS 79 and Hck Nef conf inactive.
`O=C(NCCCN1CCOCC1)C(=O)NCc1ccccc1` gave RanGTP-Imp inh inactive, TbHK1 inh inactive, Runt-SMMHC FRET inactive, p97 ATPase inh inactive, Runt-CBFb FRET inactive and Hck Nef HTS inactive.
`Cc1ccc(Nc2nc(N)nc(CCl)n2)cc1` gave RanGTP-Imp inh inactive, TbHK1 inh inactive, Runt-SMMHC FRET inactive, p97 ATPase inh inactive, Runt-CBFb FRET inactive and Hck Nef HTS inactive.
`COc1ccc(CN2CCN(C(=O)CC(C)C)CC2)cc1` gave RanGTP-Imp inh inactive.
Screening Cc1ccccc1C1=Nn2c(nnc2-c2ccco2)SC1 returned RanGTP-Imp inh inactive, TbHK1 inh inactive, Runt-SMMHC FRET inactive, p97 ATPase inh inactive, Runt-CBFb FRET inactive and Hck Nef HTS inactive.
`Cc1cc(=O)oc2c(CN(CC(C)C)CC(C)C)c(O)ccc12` gave RanGTP-Imp inh inactive, TbHK1 inh inactive, Runt-SMMHC FRET 76.6, p97 ATPase inh inactive, Runt-CBFb FRET inactive and Hck Nef HTS 63.3.
COc1cccc2c(=O)c3ccoc3n(C)c12 was read as RanGTP-Imp inh inactive, TbHK1 inh inactive, Runt-SMMHC FRET inactive, p97 ATPase inh inactive, Runt-CBFb FRET inactive and Hck Nef HTS inactive.
`CCC(C)C(NC(=O)c1ccccc1NC(=O)c1ccc(OC)cc1)C(=O)NCc1ccco1` (configuration not stated) gave RanGTP-Imp inh inactive, TbHK1 inh inactive, Runt-SMMHC FRET inactive, p97 ATPase inh inactive, Runt-CBFb FRET inactive, Hck Nef HTS 69 and Hck Nef conf active.
NC(=O)c1cc(Br)cc2c3c([nH]c12)CCCC3 was read as RanGTP-Imp inh inactive, TbHK1 inh inactive, Runt-SMMHC FRET inactive, p97 ATPase inh inactive, Runt-CBFb FRET inactive, Hck Nef HTS 58 and Hck Nef conf active.
Screening O=C(c1ccco1)N(Cc1ccc2c(c1)OCO2)Cc1cc2cc3c(cc2[nH]c1=O)OCO3 returned RanGTP-Imp inh inactive, TbHK1 inh inactive, Runt-SMMHC FRET inactive, p97 ATPase inh inactive, Runt-CBFb FRET inactive, Hck Nef HTS 126 and Hck Nef conf inactive.
For Cc1ccc(-c2nnc(-c3ccc(NC(=O)c4ccco4)cc3)o2)cc1 the results were RanGTP-Imp inh inactive, TbHK1 inh inactive, Runt-SMMHC FRET inactive, p97 ATPase inh inactive, Runt-CBFb FRET inactive, Hck Nef HTS 108.0 and Hck Nef conf inactive.
For O=C(N=Nc1c(O)[nH]c2ccccc12)c1ccc(CN2CCOCC2)cc1 the results were RanGTP-Imp inh inactive, TbHK1 inh inactive, Runt-SMMHC FRET inactive, p97 ATPase inh inactive, Runt-CBFb FRET inactive, Hck Nef HTS 94.5 and Hck Nef conf active.
Screening CCOC(=O)C1CCN(C(=O)Nc2ccc3c(c2)nc(C)n3C)CC1 returned RanGTP-Imp inh inactive, TbHK1 inh inactive, Runt-SMMHC FRET inactive, p97 ATPase inh inactive, Runt-CBFb FRET inactive and Hck Nef HTS inactive.
Screening Cn1c(=O)nc2n(Cc3ccccc3)c3cccc(Cl)c3cc-2c1=O returned RanGTP-Imp inh 64.2, TbHK1 inh inactive, Runt-SMMHC FRET 59.6, p97 ATPase inh inactive, Runt-CBFb FRET 95.0 and Hck Nef HTS inactive.
For CCC(=O)OC1(C)C(=O)C2=COC(c3ccc(OC)cc3)=CC2=C(Br)C1=O (configuration not stated) the results were RanGTP-Imp inh inactive, TbHK1 inh inactive, Runt-SMMHC FRET inactive, Runt-CBFb FRET inactive, Hck Nef HTS 81 and Hck Nef conf inactive.
`Cc1ccc(-c2nc3cccnc3o2)cc1NC(=O)COc1ccc(Cl)cc1C` gave RanGTP-Imp inh inactive, TbHK1 inh inactive, Runt-SMMHC FRET inactive, p97 ATPase inh inactive, Runt-CBFb FRET inactive, Hck Nef HTS 61.8 and Hck Nef conf inactive.
For CCCCC1=CC2=CC(=O)C(C)(OC(=O)CCc3ccccc3)C(=O)C2=CO1 (configuration not stated) the results were RanGTP-Imp inh inactive, TbHK1 inh inactive, Runt-SMMHC FRET inactive, Runt-CBFb FRET inactive, Hck Nef HTS 67 and Hck Nef conf active.
CCc1c(C)c(C#N)c2nc3ccccc3n2c1N(C)C was read as TbHK1 inh inactive, Runt-SMMHC FRET inactive, p97 ATPase inh inactive, Runt-CBFb FRET inactive and Hck Nef HTS inactive.
CCOc1ccc(CNCCNC(=O)c2nonc2N)cc1 was read as RanGTP-Imp inh inactive, TbHK1 inh inactive, Runt-SMMHC FRET inactive, p97 ATPase inh inactive, Runt-CBFb FRET inactive and Hck Nef HTS inactive.
CC1=C(C(=O)OCc2ccccc2)C(c2cccc([N+](=O)[O-])c2)NC(=O)N1C (configuration not stated) was read as RanGTP-Imp inh inactive.
